SIRT5 block: SIRT5 desuccinylase inhibitors, primary screen, biochemical, fluorescence imaging, single point, set 5; NAD-dependent protein deacylase sirtuin-5, mitochondrial (Homo sapiens), Q9NXA8; Purified SirT5, succinyl-peptide AMC, trypsin-coupled fluorescence; inhibition, % at 15 µM; actives 1.1% (n = 330,000); AID 652115, 2013; in the data active = inhibition above about 15%
UCH37 DUB inh: inhibitors of human UCH37 deubiquitinase, primary screen, biochemical, Ub-AMC cleavage, fluorescence; Ubiquitin carboxyl-terminal hydrolase isozyme L5 (Homo sapiens), Q9Y5K5; purified proteasome/UCH37; inhibition, % (no concentration beside the values); actives 0.33% (n = 330,000); AID 588478, 2011;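 active = mean inhibition over replicate wells above about 20%, limit read from the data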;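 note: 0% = compound-free wells with enzyme and 100% = wells lacking proteasome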
Target sequence (Q9Y5K5 whole entry, looked up): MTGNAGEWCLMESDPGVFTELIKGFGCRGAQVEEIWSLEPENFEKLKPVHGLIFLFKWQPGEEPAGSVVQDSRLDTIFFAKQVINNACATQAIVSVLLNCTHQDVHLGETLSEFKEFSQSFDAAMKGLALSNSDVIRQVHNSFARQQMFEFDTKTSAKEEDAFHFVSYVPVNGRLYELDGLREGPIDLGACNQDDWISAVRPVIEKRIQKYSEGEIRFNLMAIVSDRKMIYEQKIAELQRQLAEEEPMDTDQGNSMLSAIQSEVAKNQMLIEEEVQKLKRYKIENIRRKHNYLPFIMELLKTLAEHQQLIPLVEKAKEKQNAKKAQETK
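Test system – human UCH37 enzyme supplied as purified proteasome complex · Incubation – 30 min preincubation with enzyme, 25 min cleavage at room temperature · Detection – AMC fluorescence from Ub-AMC cleavage, excitation 355 nm, emission 460 nm · Benchmarks – no-proteasome wells (full inhibition) and compound-free wells (no inhibition)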
NSD2 inh: NSD2 histone methyltransferase inhibitors, primary screen, biochemical, AlphaScreen, single concentration, set 2; NSD2 peptide methylation, 120 min; inhibition, % at 12.5 µM; actives 0.54% (n = 310,000); AID 743445, 2014; in the data active = inhibition above about 50%
FGF22 binding: binders of human FGF22 protein, primary screen, FGF22 synaptogenesis inhibitor project, biophysical, thermal shift, single point. Fibroblast growth factor 22 (Homo sapiens), Q9HCT0. recombinant FGF22 thermal shift, SYPRO orange fluorescence; percent of sucrose octasulfate shift, DMSO zero. activity (Tm shift, normalised), % at 9.99 µM. actives 1.5% (n = 340,000). AID 651658, 2012;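 active = mean Tm shift, scaled 0 neutral to 100 positive control, at about 1.3% or above, every replicate too, limit read from the data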
CASP6 VEID inh: human caspase-6 inhibitors, primary screen, biochemical, VEID-R110 fluorescence, single point, set 2; P55212; purified caspase-6, Z-VEID-R110 cleavage fluorescence; inhibition, % at 12.5 µM; actives 0.53% (n = 350,000); AID 686996, 2013;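 active = mean inhibition across replicates at least about 35%, with every replicate also reaching that limit, limit read from the data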;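 note: 0% = median of neutral control wells and 100% = no fluorescence left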
Target sequence (P55212 24-179 limits assumed): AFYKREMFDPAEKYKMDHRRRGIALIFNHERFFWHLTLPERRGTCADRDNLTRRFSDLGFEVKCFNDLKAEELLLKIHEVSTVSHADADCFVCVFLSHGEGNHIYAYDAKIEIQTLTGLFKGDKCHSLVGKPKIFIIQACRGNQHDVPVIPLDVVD
Target sequence (P55212 194-293 limits assumed): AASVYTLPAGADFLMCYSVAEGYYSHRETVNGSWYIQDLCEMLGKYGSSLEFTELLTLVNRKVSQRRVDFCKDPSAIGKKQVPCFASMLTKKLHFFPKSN
Active calls of the source: *; / = no result shown; ! = a repeat was not active. In the library only some 2.6% were active in any assay of this set; here they are far more common.

SMILES	SIRT5 block	UCH37 DUB inh	NSD2 inh	FGF22 binding	CASP6 VEID inh
COc1cc(-c2c(C#N)c(N)nc3[nH]c(=S)[nH]c(=O)c23)ccc1O	4.2	22.6*	-1.9	0.0	4.1
CCNC(=O)C[C@H]1CC[C@@H]2[C@@H](COc3ccc(NC(=O)C4CCCCC4)cc3C(=O)N2C)O1	5.6	/	/	-0.5	-3.7
COc1ccccc1CNc1nc(S(=O)(=O)c2ccccc2)c(Cl)s1	/	-17.4	-2.5	/	/
Cc1noc(C)c1NC(=O)Nc1ccc2c(c1)C(=O)N([C@H](C)CO)C[C@H](C)[C@H](CN(C)C(=O)Nc1ccc(F)cc1)OCCCC[C@@H](C)O2	-4.7	/	/	-0.3	1.4
O=C(N[C@H]1C=C[C@H](CC(=O)N2CCCCC2)O[C@@H]1CO)c1cccc(F)c1	4.2	/	/	1.1	0.6
O=S(=O)(c1ccc(F)cc1)N1CCCCN2[C@@H](CO)[C@@H](c3ccc(-c4ccccc4F)cc3)[C@@H]2C1	15.9*	/	/	0.3	-2.2
C[C@@H]1CN([C@H](C)CO)C(=O)c2cccc(NC(=O)c3nc4ccccc4s3)c2O[C@@H]1CN(C)C(=O)NC1CCCCC1	34.1*	/	/	-0.1	-1.3
Cc1[nH][nH]c(=O)c1C=NCc1cccs1	0.9	/	-1.7	42.8	-0.5
Cn1cc(CCNC(=O)CC2C(=O)NCCN2Cc2cccc(Oc3ccccc3)c2)cn1 (configuration not stated)	0.4	1.5	/	44.0*	1.1
COc1ccccc1CCNC(=O)CC1C(=O)NCCN1CCCc1ccccc1 (configuration not stated)	-1.1	-11.4	2.3	0.1	-4.0
CC1(C(=O)NN=Cc2cc3c(cc2Br)OCO3)CC1(Br)Br (configuration not stated)	/	2.6	/	/	/
Oc1ccc2ccccc2c1C=Nc1ccccc1Br	0.1	1.4	-0.6	0.2	0.5
C[C@H]1CN([C@@H](C)CO)S(=O)(=O)c2ccc(C3=CCCCC3)cc2O[C@H]1CN(C)S(=O)(=O)c1ccc(F)cc1	26.7*	/	/	-0.8	-0.6
Cc1ccccc1NC(=O)Nc1ccc2c(c1)C(=O)N(C)[C@@H]1CC[C@@H](CC(=O)O)O[C@H]1CO2	/	/	/	0.8	/
C[C@@H]1CN([C@@H](C)CO)C(=O)CCCn2nncc2CO[C@@H]1CN(C)CC1CCCC1	-3.3	/	/	0.3	-1.3
Cc1ccc(S(=O)(=O)Cc2ccc(C(=O)O)o2)cc1	-0.9	-1.3	39.8	0.2	52.4*
CO[C@@H]1CN(C)C(=O)c2ccc(NC(=O)Cc3ccccc3)cc2OC[C@H](C)N(C)C[C@@H]1C	-0.6	/	/	/	-7.2
Cc1ccccc1NS(=O)(=O)c1ccc(C(=O)NCC2CCCO2)cc1 (configuration not stated)	19.3*	0.3	0.9	-0.3	-5.6
O=C(N(c1ccccc1)c1ccccc1)N(c1ccccc1)c1ccccc1	-1.2	-3.5	15.9	-0.2	-5.2
C[C@@H]1CN([C@@H](C)CO)C(=O)c2cc(NS(=O)(=O)c3ccc(Cl)cc3)ccc2O[C@H]1CN(C)Cc1ccc(Oc2ccccc2)cc1	16.6*	/	/	-0.6	1.1
CCC1CCCCN1C(=O)CCc1nnc(Cc2c[nH]c3ccccc23)o1 (configuration not stated)	-7.0	3.7	-0.2	0.4	-1.3
Cc1noc(C)c1NC(=O)N(C)C[C@@H]1Oc2ncc(/C=C/c3ccccc3)cc2C(=O)N([C@H](C)CO)C[C@@H]1C	-12.9	/	/	-0.1	-1.5
CCN(CC)c1ccc(/C=C2\C(=O)N(c3nnc(C)c(=O)[nH]3)N=C2C)cc1	3.2	2.7	4.8	-0.6	36.1*
O=S(=O)(NC(=S)NC1CCCCC1)c1cccs1	-5.7	4.7	-2.8	43.2*	3.3
O=C(c1cnccn1)N1CC[C@@H]2[C@H](CO)Nc3ccc(-c4ccccc4)cc3[C@@H]21	0.5	/	/	-0.2	0.5
SMILES	SIRT5 block	UCH37 DUB inh	NSD2 inh	FGF22 binding	CASP6 VEID inh
COCCCn1c(=C(C#N)C(=O)NCCOC)sc(=Cc2ccc(OC(F)F)c(OC)c2)c1=O	/	-68.9	/	/	/
O=C(Nc1ccccc1)N1CC(=O)N2[C@H](CO)[C@@H](c3ccc(C#CC4CCCCC4)cc3)[C@@H]2C1	16.1*	/	/	/	0.9
CCOC(=O)/C(C#N)=C1/C=CN(c2ccccc2)C=N1	/	20.8*	/	/	/
O=C(c1ccc(C(F)(F)F)cc1)C1CCCN(C(=O)CCN2CCCO2)C1 (configuration not stated)	10.8	4.0	-3.1	43.9*	-0.1
COc1ccc(C2=NN(C(=O)CSc3nnc(C)n3C)C(c3ccco3)C2)cc1 (configuration not stated)	5.6	0.9	-4.6	42.9*	-5.9
O=C(Nc1nnc(SCc2ccc(F)cc2)s1)c1cccnc1Cl	-1.1	0.9	20.5	0.3	4.3
C[C@H](CO)N1C[C@H](C)[C@@H](CN(C)Cc2ccccc2F)Oc2ncc(C#CCN(C)C)cc2C1=O	-3.6	/	/	-0.2	2.7
CC(C)(C)S(=O)(=O)N1C[C@H]2CC/C=C\C/C(c3ccccc3)=C\2[C@@H]1CCO	-6.9	24.8*	/	-0.4	0.9
CC(=NNC(N)=S)c1ccncc1	/	2.3	/	/	/
Cc1ccc(S(=O)(=O)Nc2ccc3c(c2)CC(=O)N([C@@H](C)CO)C[C@H](C)[C@@H](CN(C)C(=O)Nc2cccc4ccccc24)O3)cc1	3.2	/	/	-0.3	1.0
Cc1ccc(S(=O)(=O)N(C)C[C@@H]2OCCCC[C@H](C)Oc3ccc(NS(=O)(=O)c4ccc(Cl)cc4)cc3C(=O)N([C@@H](C)CO)C[C@@H]2C)cc1	21.5*	/	/	0.4	2.2
CCCCC1=CC2=C(c3ccco3)C(=O)C(C)(OC(=O)c3ccc(OC)cc3)C(=O)C2=CN1CCCOC(C)C (configuration not stated)	33.9*	4.0	/	-0.2	32.9
Cc1cc(C)n(-c2nc(NCC(C)O)c3c4c(sc3n2)CCCC4)n1 (configuration not stated)	/	-61.1	0.2	/	/
C[C@H]1CCCCO[C@@H](CN(C)Cc2ccncc2)[C@@H](C)CN([C@@H](C)CO)C(=O)c2cc(NC(=O)c3ccncc3)ccc2O1	0.5	/	/	-0.5	-2.3
Cc1noc(C)c1NC(=O)N(C)C[C@@H]1OCCCC[C@H](C)Oc2ccc(NC(=O)NC3CCCCC3)cc2C(=O)N([C@@H](C)CO)C[C@H]1C	-4.2	/	/	1.5*	1.6
C[C@H]1CN([C@@H](C)CO)S(=O)(=O)c2ccc(C#CC3CC3)cc2O[C@@H]1CN(C)C(=O)Cc1ccncc1	18.3*	/	/	0.1	-4.3

Source: PubChem BioAssay (several laboratories)
